Test results as given in ChEMBL document CHEMBL1139324, “Chemical modification and biological evaluation of new semisynthetic derivatives of 28,29-Didehydronystatin A1 (S44HP), a genetically engineered antifungal polyene macrolide antibiotic” (J Med Chem, 2009).
≈ marks a conversion by molar mass, not a printed value.

Experiments:
[1] = Toxicity in Candida albicans ATCC 14053 infected iv dosed (C57BL/6xDBA/2)F1 B6D2F1 mouse; format: organism-based; conditions: in vivo
Candida albicans [2] = experiment: Antifungal activity against Candida albicans ATCC 10231after 48 hrs by broth microdilution method; format: functional; conditions: ATCC 10231, 48 h
Aspergillus niger = experiment: Antifungal activity against Aspergillus niger ATCC 16404 after 48 hrs by broth microdilution method; format: functional; conditions: ATCC 16404, 48 h
Procedure, shortened: (§1)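 Susceptibility of filamentous fungi (molds) by broth microdilution per NCCLS M38-A in 96-well microplates. The MIC is read as the lowest inhibitory concentration. It is given as one number when replicate data fully agreed.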

Fusarium oxysporum = experiment: Antifungal activity against Fusarium oxysporum VKM F-140 after 48 hrs by broth microdilution method; format: functional; procedure, shortened: as §1
Candida albicans [3] = experiment: Antifungal activity against Candida albicans ATCC 14053 after 48 hrs by broth microdilution method; format: functional; conditions: ATCC 14053, 48 h
Procedure, shortened: (§2)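 Yeast susceptibility by broth microdilution per NCCLS M27-A in 96-well plates. MIC is the lowest concentration inhibiting growth. Where repeat runs fully coincided, a single value is reported.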

[4] = Toxicity against human erythrocytes assessed as hemolytic activity at 5 ug/ml; format: cell-based, Erythrocyte; conditions: read-out: Activity
Procedure, shortened: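 Lysis of erythrocytes in defibrinated human blood was measured under buffered conditions with compound at 5 µg/mL. Percent hemolysis is the mean of blood samples from two donors.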

Vanrija humicola = experiment: Antifungal activity against Cryptococcus humicolus ATCC 9949 after 48 hrs by broth microdilution method; format: functional; conditions: ATCC 9949, 48 h; procedure, shortened: as §2

Row | SMILES | LD50 [1] [mg/kg] | MTD [1] [mg/kg] | MIC50 (Candida albicans [2]) [µg/mL] | MIC90 (Candida albicans [2]) [µg/mL] | MIC (Aspergillus niger) [µg/mL] | MIC (Fusarium oxysporum) [µg/mL] | MIC (Candida albicans [3]) [µg/mL] | hemolysis at 5 ug/ml [4] [%] | MIC (Vanrija humicola) [µg/mL]
1 | C[C@@H]1[C@H](O)[C@@H](C)/C=C/C=C/C=C/C=C/C=C/C=C/C=C/[C@H](O[C@H]2O[C@@H](C)[C@H](O)[C@@H](N)[C@H]2O)C[C@@H]2O[C@](O)(C[C@@H](O)[C@H](O)CC[C@@H](O)C[C@@H](O)C[C@@H](O)CC(=O)O[C@H]1C)C[C@H](O)[C@H]2C(=O)O | 2.2 | 0.64 | 0.12 (≈ 0.13 µM) | 0.4 (≈ 0.433 µM) | 1 (≈ 1.08 µM) | 4 (≈ 4.33 µM) | 1 (≈ 1.08 µM) | 41 | 1 (≈ 1.08 µM)
2 | C[C@@H]1[C@H](O)[C@@H](C)/C=C/C=C/C=C/C=C/C=C/C=C/C=C/[C@H](O[C@H]2O[C@@H](C)[C@H](O)[C@@H](N)[C@H]2O)C[C@@H]2O[C@](O)(C[C@@H](O)[C@H](O)CC[C@@H](O)C[C@@H](O)C[C@@H](O)CC(=O)O[C@H]1C)C[C@H](O)[C@H]2C(=O)NCCCN(C)C | 16.4 | 11.9 | 0.08 (≈ 0.0793 µM) | 0.3 (≈ 0.298 µM) | 2 (≈ 1.98 µM) | 2 (≈ 1.98 µM) | 1 (≈ 0.992 µM) | 2 | 1 (≈ 0.992 µM)
3 | C[C@@H]1[C@H](O)[C@@H](C)/C=C/C=C/C=C/C=C/C=C/C=C/C=C/[C@H](O[C@H]2O[C@@H](C)[C@H](O)[C@@H](N(CCCN)CCCN)[C@H]2O)C[C@@H]2O[C@](O)(C[C@@H](O)[C@H](O)CC[C@@H](O)C[C@@H](O)C[C@@H](O)CC(=O)O[C@H]1C)C[C@H](O)[C@H]2C(=O)O |  |  | 0.04 (≈ 0.0385 µM) | 0.13 (≈ 0.125 µM) | 1 (≈ 0.963 µM) | 1 (≈ 0.963 µM) | 1 (≈ 0.963 µM) | 15 | 1 (≈ 0.963 µM)
4 | C[C@@H]1[C@H](O)[C@@H](C)/C=C/C=C/C=C/C=C/C=C/C=C/C=C/[C@H](O[C@H]2O[C@@H](C)[C@H](O)[C@@H](N)[C@H]2O)C[C@@H]2O[C@](O)(C[C@@H](O)[C@H](O)CC[C@@H](O)C[C@@H](O)C[C@@H](O)CC(=O)O[C@H]1C)C[C@H](O)[C@H]2C(=O)N1CCN(CCO)CC1 |  |  | 0.13 (≈ 0.125 µM) | 0.52 (≈ 0.502 µM) | 2 (≈ 1.93 µM) | 4 (≈ 3.86 µM) | 1 (≈ 0.965 µM) | 2 | 2 (≈ 1.93 µM)
5 | C[C@@H]1[C@H](O)[C@@H](C)/C=C/C=C/C=C/C=C/C=C/C=C/C=C/[C@H](O[C@@H]2O[C@H](C)[C@@H](O)[C@H](N)[C@@H]2O)C[C@@H]2O[C@](O)(C[C@@H](O)C[C@@H](O)[C@H](O)CC[C@@H](O)C[C@@H](O)CC(=O)O[C@H]1C)C[C@H](O)[C@H]2C(=O)O [AMPHOTERICIN B] | 2.8 | 2.01 | 0.11 (≈ 0.119 µM) | 0.36 (≈ 0.39 µM) | 1 (≈ 1.08 µM) | 4 (≈ 4.33 µM) | 1 (≈ 1.08 µM) | 30 | 1 (≈ 1.08 µM)
